M4 ag – agonists of human muscarinic M4 receptor (CHRM4) | P08173 | CHO-K1 hM4/Gqi5, Fluo-8 calcium fluorescence; vehicle 0%, full acetylcholine response 100% | activation, % at 3 µM | hit rate 0.14% among 360,000 | AID 624127;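 active = activation above the run mean over all test wells plus 3 SD, cut at about 32% in these data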;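 note: peak over basal fluorescence ratio per well then scaled between controls; 0% = DMSO wells and 100% = acetylcholine at EC100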
Target sequence (P08173 whole entry, looked up): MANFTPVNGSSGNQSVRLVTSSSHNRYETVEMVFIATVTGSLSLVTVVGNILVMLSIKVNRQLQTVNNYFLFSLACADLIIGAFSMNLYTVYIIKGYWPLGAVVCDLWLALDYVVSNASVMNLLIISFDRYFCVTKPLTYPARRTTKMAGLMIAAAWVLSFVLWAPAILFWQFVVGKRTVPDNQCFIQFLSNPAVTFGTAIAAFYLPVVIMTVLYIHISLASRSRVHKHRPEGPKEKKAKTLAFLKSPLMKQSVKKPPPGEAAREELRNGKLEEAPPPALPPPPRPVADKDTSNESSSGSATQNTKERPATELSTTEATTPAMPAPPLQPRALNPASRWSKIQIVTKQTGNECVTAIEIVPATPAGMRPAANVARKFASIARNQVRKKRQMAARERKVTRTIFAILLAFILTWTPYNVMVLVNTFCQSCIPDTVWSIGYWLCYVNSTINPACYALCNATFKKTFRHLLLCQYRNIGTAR
CHRM4 PAM – positive allosteric modulators of human muscarinic M4 receptor; hit rate 0.4% among 360,000; AID 624126; activation, % at 3 µM; CHO-K1 hM4/Gqi5, Fluo-8 calcium fluorescence, ACh EC20; 0% = ACh EC20, 100% = maximal ACh; P08173;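 active = activation above its plate's cutoff, the mean activation of sample wells plus 3 SD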
M5 PAM – positive allosteric modulators of human muscarinic M5 receptor; P08912; CHO-K1 hM5, Fluo-8 calcium, ACh EC20 PAM; 0% = ACh EC20, 100% = ACh EC100; activation, % at 3 µM; hit rate 0.3% among 360,000; AID 624038;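 active = activation above the run cutoff, the mean activation of all test compounds plus 3 SD, cut at about 18% in these data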
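Probe or stimulus: acetylcholine, EC20 level; Assay system: human M5 receptor in CHO-K1 cells; Schedule: compound preincubation 140 s before EC20 acetylcholine addition; Technique: intracellular calcium via Fluo-8 fluorescence; Dosing: single-point, 3 µM nominal; Read-out basis: percent activation from peak-over-basal fluorescence ratio, scaled EC20-to-EC100 acetylcholine; Repeats: one well per compound, no replicates.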
CHRM5 agonist – agonists of human muscarinic M5 receptor (CHRM5) | AID 624037 | activation, % at 3 µM | CHO-K1 hM5 cells, Fluo-8 calcium fluorescence; 0% DMSO wells, 100% maximal acetylcholine response | hit rate 0.19% among 360,000;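 active = activation above the run's mean over test compounds plus 3 SD, cut at about 23% in these data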;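 note: signal is peak over basal fluorescence ratio across the kinetic read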
CHRM5 antagonist – CHRM5 antagonism in calcium assay; CHO-hM5 cells, Fluo-8 calcium fluorescence, ACh EC80; hit rate 0.59% among 360,000; inhibition, % at 3 µM;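 active = inhibition above a per-plate cutoff, the mean of that plate's test compounds plus 3 SD, cut at about 27% in these data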;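 note: 0% = acetylcholine EC80 with DMSO and 100% = DMSO without agonist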
M4 antag – blocks acetylcholine activation of human M4 receptor; CHO-hM4 cells, ACh EC80, Fluo-8 calcium fluorescence; inhibition, % at 3 µM; hit rate 0.73% among 360,000;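 active = inhibition above its plate's cutoff, the mean inhibition of sample wells plus 3 SD, cut at about 27% in these data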;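 note: 0% = acetylcholine EC80 with DMSO and 100% = DMSO without agonist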
Active calls of the source: *. The list is not random: actives were taken first. Their share in the collection is about 1.8%.

How did C[N+]1(CC2COC3(CCCCC3)O2)CCCC1 (configuration not stated) do in these assays?
M4 ag: -0.4; CHRM4 PAM: -10.2; M5 PAM: -5.0; CHRM5 agonist: -7.5; CHRM5 antagonist: 7.6; M4 antag: 4.4

How did NCCC(=O)N1c2ccccc2Sc2ccc(Cl)cc21 do in these assays?
M4 ag: 13.8; CHRM4 PAM: -13.6; M5 PAM: -33.3; CHRM5 agonist: -19.9; CHRM5 antagonist: 60.5*; M4 antag: 38.4*

Results for CCN(CC)S(=O)(=O)c1ccc(C(=O)NCc2ccc3c(c2)cc(C)n3C)cc1 ?
M4 ag: 1.3; CHRM4 PAM: -16.6; M5 PAM: -1.8; CHRM5 agonist: 1.6; CHRM5 antagonist: -1.7; M4 antag: 55.1*

How did O=C(Nc1ccc(Cl)cc1)Nc1csc([N+](=O)[O-])c1 do in these assays?
M4 ag: 10.9; CHRM4 PAM: -5.7; M5 PAM: -32.6; CHRM5 agonist: 6.1; CHRM5 antagonist: 37.4*; M4 antag: 7.0

How did O=C(Nc1ccc(F)c(Cl)c1)C1Cc2c(-c3cccc(F)c3)ccnc2O1 (configuration not stated) do in these assays?
M4 ag: 4.8; CHRM4 PAM: 4.4; M5 PAM: -5.0; CHRM5 agonist: 1.6; CHRM5 antagonist: 7.6; M4 antag: -8.7

Results for Cc1sc2ncnc(NCC(O)c3ccccc3)c2c1C (configuration not stated) ?
M4 ag: 18.5; CHRM4 PAM: -5.4; M5 PAM: -12.2; CHRM5 agonist: 7.8; CHRM5 antagonist: 12.0; M4 antag: 7.3

How did COc1ccc2c(c1)[nH]c1c(N3CCN(Cc4ccc5c(c4)OCO5)CC3)ncnc12 do in these assays?
M4 ag: 12.9; CHRM4 PAM: -13.0; M5 PAM: -15.9; CHRM5 agonist: 1.4; CHRM5 antagonist: 31.5*; M4 antag: 11.2

What do the screens show for `COc1ccc(S(=O)(=O)N2CCC(C(=O)NCCc3ccccc3)CC2)cc1OC`?
M4 ag: 2.6; CHRM4 PAM: 1.9; M5 PAM: 4.4; CHRM5 agonist: 1.4; CHRM5 antagonist: -1.2; M4 antag: -7.2

How did Cc1cc(Br)cn2c(Cc3ccsc3)c(C(C)(C)C)nc12 do in these assays?
M4 ag: 2.1; CHRM4 PAM: -11.7; M5 PAM: -1.8; CHRM5 agonist: -6.9; CHRM5 antagonist: 12.1; M4 antag: 7.1

What do the screens show for `O=C(COc1ncnc2ccc(Br)cc12)NC1CCCC1`?
M4 ag: 1.8; CHRM4 PAM: 24.9*; M5 PAM: 4.3; CHRM5 agonist: 3.1; CHRM5 antagonist: -4.4; M4 antag: -11.2

How did CCOC(=O)C1(C)CCCN(C(=O)c2ccc3c(c2)CCO3)C1 (configuration not stated) do in these assays?
M4 ag: 1.2; CHRM4 PAM: 1.9; M5 PAM: -0.5; CHRM5 agonist: -3.4; CHRM5 antagonist: 9.4; M4 antag: -11.5

Results for CCOC(=O)N1CCN(C(=O)C[C@@H]2C[C@@]3(C(=O)OC)CC(C)(C)CC=C3N(Cc3cccc4ccccc34)C2=O)CC1 ?
M4 ag: 12.6; CHRM4 PAM: 0.6; M5 PAM: -0.2; CHRM5 agonist: 4.0; CHRM5 antagonist: 6.7; M4 antag: -19.6

How did Cc1cc(C(=O)N2CCC(C)CC2)on1 do in these assays?
M4 ag: 0.8; CHRM4 PAM: 23.9; M5 PAM: 18.4*; CHRM5 agonist: 1.4; CHRM5 antagonist: 6.3; M4 antag: 9.2

Results for NS(=O)(=O)c1ccc(NC(=O)CCC(=O)c2cccs2)cc1 ?
M4 ag: 0.9; CHRM4 PAM: -3.8; M5 PAM: -0.2; CHRM5 agonist: -2.2; CHRM5 antagonist: 2.0; M4 antag: -11.8

Results for Cc1nc2c(C)cccn2c1/C(O)=C1\C(=O)C(=O)N(CCN(C)C)C1c1ccco1 (configuration not stated) ?
M4 ag: 0.8; CHRM4 PAM: 12.4; M5 PAM: 21.0*; CHRM5 agonist: 7.2; CHRM5 antagonist: -13.0; M4 antag: -9.8

How did CNc1cncc(-c2ccc(OCCCN(C)C)nc2)n1 do in these assays?
M4 ag: 0.9; CHRM4 PAM: 0.1; M5 PAM: 1.1; CHRM5 agonist: 0.1; CHRM5 antagonist: -6.5; M4 antag: -7.2

What do the screens show for `CNC(C)C(=O)NC(C(=O)NC(C)C(=O)Nc1cccc2ccccc12)C(C)C` (configuration not stated)?
M4 ag: 0.3; CHRM4 PAM: 18.4*; M5 PAM: -3.5; CHRM5 agonist: -0.4; CHRM5 antagonist: -4.4; M4 antag: -14.7

Results for COc1cc2ncnc(NCc3ccccc3)c2cc1OC ?
M4 ag: 1.8; CHRM4 PAM: 2.0; M5 PAM: -4.0; CHRM5 agonist: -3.5; CHRM5 antagonist: 11.5; M4 antag: -0.4

How did CCOc1ccccc1NC(=O)NC1CC2CCCC(C1)N2Cc1nnnn1CCc1ccccc1 (configuration not stated) do in these assays?
M4 ag: -0.5; CHRM4 PAM: -10.7; M5 PAM: -4.9; CHRM5 agonist: -3.9; CHRM5 antagonist: -8.5; M4 antag: 42.3*

How did CC(=O)Nc1ccc(S(=O)(=O)N2CCC(C(=O)NCCC(=O)Nc3ccccc3)CC2)cc1 do in these assays?
M4 ag: 1.9; CHRM4 PAM: 7.8; M5 PAM: 19.6*; CHRM5 agonist: -2.5; CHRM5 antagonist: -18.5; M4 antag: -22.9

Results for COc1ccc(Br)cc1/C(C)=N/NC1=NCCN1 ?
M4 ag: 11.1; CHRM4 PAM: -8.6; M5 PAM: -16.9; CHRM5 agonist: 46.7*; CHRM5 antagonist: 29.6*; M4 antag: 2.0

How did Cc1cc(F)cc(-c2cc(C(=O)NCC3CCCCC3)[nH]n2)c1 do in these assays?
M4 ag: 0.2; CHRM4 PAM: -2.1; M5 PAM: -0.8; CHRM5 agonist: 0.4; CHRM5 antagonist: -0.4; M4 antag: 5.2

What do the screens show for `CC1(C(=O)Nc2cnc3ccccc3c2)CCN1C(=O)C/C=C/c1ccccc1` (configuration not stated)?
M4 ag: 8.1; CHRM4 PAM: -0.2; M5 PAM: -6.8; CHRM5 agonist: 0.8; CHRM5 antagonist: 0.7; M4 antag: -9.8

What do the screens show for `C/C(N)=C(/C#N)C(=O)COC(=O)c1ccc(C)c(S(=O)(=O)N2CCCCC2)c1`?
M4 ag: 4.8; CHRM4 PAM: 6.2; M5 PAM: 32.8*; CHRM5 agonist: 8.4; CHRM5 antagonist: 5.5; M4 antag: -3.8

What do the screens show for `CCCCn1nc(C(=O)NC2CCCCC2)c2ccccc2c1=O`?
M4 ag: -1.6; CHRM4 PAM: 6.8; M5 PAM: -0.6; CHRM5 agonist: 0.0; CHRM5 antagonist: -7.0; M4 antag: -3.0
